Measurements from ChEMBL document CHEMBL1154198, “Chemical genetics of Plasmodium falciparum” (Nature, 2010).

Legend:
Plasmodium falciparum [1] = assay: ST_JUDE: Cytotoxicity against Plasmodium falciparum D10 transfected with yeast DHOD; type: functional, organism-based
Plasmodium falciparum [2] = assay: ST_JUDE: Plasmodium falciparum K1 EC50 (uM) as measured by SYBR green dye; type: functional, organism-based
Plasmodium falciparum [3] = assay: ST_JUDE: Cytotoxicity against Plasmodium falciparum V1/S; type: functional, organism-based
[4] = ST_JUDE: Cytotoxicity using luciferase to measure ATP as an indicator of the viability of human epithelial embryonic kidney cells (HEK293); type: toxicity, cell-based
Plasmodium falciparum [5] = assay: ST_JUDE: Cytotoxicity against Plasmodium falciparum K1; type: functional, organism-based
Procedure, shortened: (§1)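 Asexual P. falciparum grown in human erythrocytes, exposed to compounds for 72 h, and growth read as the DNA quantity in treated versus control cultures. Dose-response run at 12 concentrations from 10 μM to 5 nM.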

Plasmodium falciparum [6] = assay: ST_JUDE: Cytotoxicity against Plasmodium falciparum SB-A6; type: functional, organism-based
Plasmodium falciparum [7] = assay: ST_JUDE: Cytotoxicity against Plasmodium falciparum Dd2; type: functional, organism-based
Plasmodium falciparum [8] = assay: ST_JUDE: Cytotoxicity against Plasmodium falciparum W2; type: functional, organism-based
Plasmodium falciparum [9] = assay: ST_JUDE: Cytotoxicity against Plasmodium falciparum 3D7; type: functional, organism-based; procedure, shortened: as §1
Trypanosoma brucei = assay: ST_JUDE: Cytotoxicity using luciferase to measure ATP as an indicator of the viability of Trypanosoma brucei; type: functional, organism-based
Toxoplasma gondii = assay: ST_JUDE: Growth inhibition of to Toxoplasma gondii, in human U-2OS cells, as measured by luciferase.; type: functional, organism-based; conditions: RH, U2OS
Procedure, shortened: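 T. gondii parasites engineered to express luciferase; drug sensitivity read by luminescence.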

[10] = ST_JUDE: Cytotoxicity using luciferase to measure ATP as an indicator of the viability of human foreskin fibroblast cells (BJ); type: toxicity, cell-based
Leishmania major = assay: ST_JUDE: Cytotoxicity using Alamar Blue to measure viability of Leishmania major; type: functional, organism-based
Procedure, shortened: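 L. major promastigotes; drug susceptibility read with Alamar Blue.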

Plasmodium falciparum [11] = assay: ST_JUDE: Plasmodium falciparum 3D7 EC50 (uM) as measured by SYBR green dye; type: functional, organism-based
[12] = ST_JUDE: Cytotoxicity using luciferase to measure ATP as an indicator of the viability of human Burkitt''s lymphoma lymphoblast cells (Raji); type: toxicity, cell-based
[13] = ST_JUDE: Cytotoxicity using luciferase to measure ATP as an indicator of the viability of human epithelial hepatocellular carcinoma cells (HepG2); type: toxicity, cell-based

C=CCN1C=CC=C/C1=C\c1sc2ccccc2[n+]1CC
EC50 (Plasmodium falciparum [1]): 2920 nM
EC50 (Plasmodium falciparum [2]): 1440 nM
EC50 (Plasmodium falciparum [3]): 2000 nM
EC50 [4]: > 21600 nM
EC50 (Plasmodium falciparum [5]): 1890 nM
EC50 (Plasmodium falciparum [6]): 1600 nM
EC50 (Plasmodium falciparum [7]): 920 nM
EC50 (Plasmodium falciparum [8]): > 5540 nM
EC50 (Plasmodium falciparum [9]): 1290 nM
EC50 (Trypanosoma brucei): 2670 nM
EC50 (Toxoplasma gondii): > 11800 nM
EC50 [10]: > 21600 nM
EC50 (Leishmania major): 12.2 nM
EC50 (Plasmodium falciparum [11]): 2310 nM
EC50 [12]: 2820 nM
EC50 [13]: > 21600 nM
